Assay outcomes: PubChem BioAssay, Broad Institute
DENV2 CPE – protects cells from dengue virus 2 cytopathic effect; DENV2-infected cells, cytopathic effect rescue, plate reader; 350,000 tested, 1.7% active; CPE inhibition, % at 9.99 µM; AID 651640; in the data active = CPE inhibition above about 20%, passing the limit was not always enough; tested in BHK-21 cells
FGF22 binding – FGF22 (human) thermal shift binding; Q9HCT0; recombinant FGF22 thermal shift, SYPRO orange fluorescence; percent of sucrose octasulfate shift, DMSO zero; activity (Tm shift, normalised), % at 9.99 µM; 340,000 tested, 1.5% active; AID 651658;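 active = mean Tm shift, scaled 0 neutral to 100 positive control, at about 1.3% or above, every replicate too, limit read from the data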
Target sequence (Q9HCT0 whole entry, looked up): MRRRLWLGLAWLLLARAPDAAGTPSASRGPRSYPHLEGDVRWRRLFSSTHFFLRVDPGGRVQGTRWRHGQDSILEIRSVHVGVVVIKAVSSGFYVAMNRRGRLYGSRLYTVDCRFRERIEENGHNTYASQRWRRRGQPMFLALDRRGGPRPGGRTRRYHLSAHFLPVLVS
Statin myotox sup – suppressors of simvastatin-induced myotoxicity in C2C12 myotubes. ATP luminescence, 48 h; scaled: DMSO 0, geranylgeraniol control 100. rescue of ATP level, % at 7.49 µM. 330,000 tested, 0.78% active. AID 602340;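 active = mean ATP rescue above about 67%, or every replicate alone reaching that limit, limit read from the data, passing the limit was not always enough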;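 note: myotubes were challenged with 10 µM simvastatin during compound exposure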
XiGFP reactiv – reactivates the inactive X chromosome in mouse fibroblasts; XiGFP mouse fibroblasts, % GFP-positive cells imaging, 3 d; cells co-treated with 5-aza-dC sensitizer; scaled so ellipticine positive control = 100%; activation, % at 7.58 µM; AID 743238; 360,000 tested, 0.055% active;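 active = mean normalized replicate activation at least 10% and every replicate at or above 10%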
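System: 68-5-11 XiGFP fibroblast line | Buffer or medium: DMEM containing 5-aza-dC | Compound: Single point | Times: Compounds 3 days, fix/stain 15 min at room temperature | Benchmarks: Positive control ellipticine, 6 µM final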
PglD inh – blocks C. jejuni PglD acetyltransferase activity. purified PglD enzyme, DTNB colorimetric CoA detection. inhibition, % at 12.5 µM. 360,000 tested, 0.098% active. AID 602405; in the data active = inhibition above about 16%, passing the limit was not always enough
E-selectin induc – E-selectin induction on HUVECs; P16581; HUVEC E-selectin immunofluorescence imaging; normalized: neutral wells 0, TNF-alpha wells 100; activation, % at 7.58 µM; 260,000 tested, 0.37% active;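 active = mean E-selectin-positive cell signal at least 10% of the positive control, reached in at least 60% of replicates, without over 20% cell loss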
Target sequence (P16581 whole entry, looked up): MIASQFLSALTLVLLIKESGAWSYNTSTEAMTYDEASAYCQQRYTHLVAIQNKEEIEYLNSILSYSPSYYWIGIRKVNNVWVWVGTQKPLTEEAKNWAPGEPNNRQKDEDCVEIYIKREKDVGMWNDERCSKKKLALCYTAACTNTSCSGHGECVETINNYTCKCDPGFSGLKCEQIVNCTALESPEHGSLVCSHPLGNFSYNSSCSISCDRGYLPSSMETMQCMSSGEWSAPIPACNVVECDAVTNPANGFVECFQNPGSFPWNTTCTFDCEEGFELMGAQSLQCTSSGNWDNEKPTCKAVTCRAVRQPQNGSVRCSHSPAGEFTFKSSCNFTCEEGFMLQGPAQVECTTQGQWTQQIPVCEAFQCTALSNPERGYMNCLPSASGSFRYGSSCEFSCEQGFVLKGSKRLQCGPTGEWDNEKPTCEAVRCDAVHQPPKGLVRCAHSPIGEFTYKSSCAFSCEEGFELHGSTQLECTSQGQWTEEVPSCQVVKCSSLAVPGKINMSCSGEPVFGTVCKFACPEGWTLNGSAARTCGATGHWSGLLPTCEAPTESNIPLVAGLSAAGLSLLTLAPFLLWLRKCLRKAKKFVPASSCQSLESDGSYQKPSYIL
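System: HUVEC, human umbilical vein endothelial cells; quantity: 3,000 cells/well; buffer or medium: EGM-2 medium, gelatin-coated wells; dosing: single-point compound dose; detection: immunofluorescence imaging; evaluation: % PE-positive cells; benchmarks: TNF-alpha, DMSO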
Large screens that a line does not name were inactive; ! = a repeat was not active. A selection: hits, their analogues and other compounds. The true share with any hit is near 3.3%.

O=C(C1CC(c2ccccc2O)=NO1)N1CCCC1 (stereo not given)	none (no result: XiGFP reactiv, E-selectin induc)
Cc1noc(C)c1NC(=O)Nc1ccc2c(c1)CC(=O)N([C@H](C)CO)C[C@@H](C)[C@@H](CN(C)C)O2	none
C[C@@H]1CN([C@@H](C)CO)C(=O)c2cc(NC(=O)Cc3ccccc3)ccc2O[C@@H](C)CCCCO[C@H]1CN(C)C(=O)c1ccncc1	none (no result: E-selectin induc)
O=C1O[C@@H](c2ccccc2)[C@@H](c2ccccc2)N2[C@@H](c3ccccc3OCCO)[C@]3(C(=O)Nc4ccc(C#CCCO)cc43)[C@@H](C(=O)N3CCCCCCC3)[C@H]12	none (no result: Statin myotox sup, XiGFP reactiv, E-selectin induc)
C[C@H]1CCCCO[C@@H](CN(C)C(=O)Nc2ccc3c(c2)OCO3)[C@@H](C)CN([C@@H](C)CO)C(=O)c2cc(NS(=O)(=O)c3ccccc3)ccc2O1	none (no result: Statin myotox sup)
CN1C(=O)c2cc(NC(=O)C3CCCC3)ccc2OC[C@H]2O[C@H](CC(=O)NCCc3ccncc3)CC[C@H]21	DENV2 CPE 166 (no result: Statin myotox sup, PglD inh)
Cc1cc(Cl)ccc1OCC(=O)NCC(=O)N/N=C/c1ccco1	FGF22 binding 43 (no result: Statin myotox sup, PglD inh, E-selectin induc)
CCOc1ncnc2c1[nH]c1ccccc12	Statin myotox sup 130.9
O=C(O)COc1ccc(NC(=O)c2ccc(NC(=O)c3ccco3)cc2)cc1	FGF22 binding 44
COc1ccc(S(=O)(=O)N(C)C[C@H]2Oc3c(NC(=O)Nc4ccc(C(F)(F)F)cc4)cccc3C(=O)N([C@@H](C)CO)C[C@H]2C)cc1	none (no result: E-selectin induc)
Cc1noc(C)c1S(=O)(=O)Nc1ccc2c(c1)CC(=O)N([C@H](C)CO)C[C@@H](C)[C@@H](CN(C)Cc1ccc(-c3ccccc3)cc1)O2	Statin myotox sup 98.0 (no result: PglD inh)
COc1ccc(NC(=O)N(C)C[C@@H]2Oc3ccc(NS(=O)(=O)c4ccc(F)cc4)cc3C(=O)N([C@@H](C)CO)C[C@@H]2C)cc1	none
CCc1cccc(C)c1NC(=O)CCCC(=O)O	none (no result: DENV2 CPE, FGF22 binding, XiGFP reactiv, E-selectin induc)
CC(C)NC(=O)Nc1ccc2c(c1)CC(=O)N([C@H](C)CO)C[C@H](C)[C@@H](CN(C)Cc1ccc(C(=O)O)cc1)O2	DENV2 CPE inconclusive, E-selectin induc 39
O=C(C[C@@H]1CC[C@H](NC(=O)CC2CC2)[C@H](CO)O1)NCc1ccc(-c2ccccc2)cc1	none
O=C(CSc1nc2ccccc2c(=O)n1-c1ccccc1Cl)Nc1cccc(S(=O)(=O)N2CCOCC2)c1	DENV2 CPE 63 (no result: Statin myotox sup, E-selectin induc)
COCc1cc(C)nc(N2CCN(c3ccccc3)CC2)c1C#N	none (no result: DENV2 CPE, FGF22 binding, XiGFP reactiv, E-selectin induc)
C/C=C/c1ccc([C@H]2[C@@H](CO)N(C(C)=O)C23CN(C(=O)c2ccncc2)C3)cc1	none (no result: Statin myotox sup, PglD inh)
CNC[C@@H]1Oc2c(NC(=O)C3CC3)cccc2C(=O)N([C@@H](C)CO)C[C@H]1C	none (no result: DENV2 CPE, FGF22 binding, PglD inh)
CCOc1cc(C(=O)Nc2cc(C)ccc2OC)ccc1OCC(=O)N1CCCCC1	Statin myotox sup 115 (no result: DENV2 CPE, FGF22 binding, E-selectin induc)
O=C1CCCC2=C1C(c1cccs1)Nc1ccc3ncccc3c12 (stereo not given)	Statin myotox sup 139.1 (no result: DENV2 CPE, FGF22 binding, XiGFP reactiv, E-selectin induc)
CN1C(=O)[C@@](O)(c2cn(C)c3ccccc23)c2cc(F)ccc21	none (no result: Statin myotox sup, PglD inh)
O=C1O[C@H](c2ccccc2)[C@H](c2ccccc2)N2[C@H]1[C@@H](C(=O)N1CCCCCCC1)[C@]1(C(=O)Nc3ccccc31)[C@H]2c1ccccc1OCCO	DENV2 CPE 42 (no result: Statin myotox sup, XiGFP reactiv, E-selectin induc)
CS(=O)(=O)N1[C@@H]2CN(CC(F)(F)F)C[C@H]1C2c1ccccc1 (stereo not given in full)	none (no result: DENV2 CPE, FGF22 binding, Statin myotox sup, PglD inh, E-selectin induc)
C=CCNC(=O)[C@H]1[C@@H]2C(=O)O[C@@H](c3ccccc3)[C@@H](c3ccccc3)N2[C@@H](c2ccccc2OCCO)[C@]12C(=O)Nc1ccc(C#CC3(O)CCCCCC3)cc12	FGF22 binding 33 (no result: Statin myotox sup, XiGFP reactiv, E-selectin induc)
CO[C@@H]1CN(C)C(=O)c2cc(NC(=O)c3ccc(Oc4ccccc4)cc3)ccc2OC[C@H](C)NC[C@@H]1C	DENV2 CPE 22
CCNC(=O)[C@H]1[C@H](CO)[C@H]2Cn3c(ccc(-c4ccncc4)c3=O)[C@H]2N1Cc1ccccc1	none
C[C@H]1CCCCO[C@H](CN(C)C(=O)C2CCCCC2)[C@@H](C)CN([C@@H](C)CO)C(=O)c2cc(NC(=O)CCC(F)(F)F)ccc2O1	none (no result: DENV2 CPE, Statin myotox sup)
CCNC(=O)C[C@H]1CC[C@H]2[C@@H](COC[C@@H](O)CN2Cc2ccc(Cl)c(Cl)c2)O1	DENV2 CPE 104.9
Cc1ccc(Sc2ncnc3onc(C)c23)cc1	Statin myotox sup 98 (no result: DENV2 CPE, FGF22 binding, XiGFP reactiv, E-selectin induc)
O=Cc1ccc(-n2cc(C=O)c3ccccc32)cc1	FGF22 binding 43 (no result: Statin myotox sup, PglD inh, E-selectin induc)
Cc1cc(C)nc(N2CCCC(C(=O)NCc3cccs3)C2)n1 (stereo not given)	Statin myotox sup 126.8 (no result: XiGFP reactiv, E-selectin induc)
CC1=CC(C)C(=O)N(CCN2CCOCC2)C(C)=C1 (stereo not given)	FGF22 binding 43.4
NCCNc1ccc2nnnn2n1	FGF22 binding 43 (no result: Statin myotox sup, PglD inh)
CCC(=O)N(C)C[C@@H]1Oc2ncc(-c3ccc(C)cc3)cc2C(=O)N([C@H](C)CO)C[C@H]1C	none
C[C@H](CO)N1C[C@H](C)[C@@H](CN(C)S(=O)(=O)c2cccs2)Oc2c(NC(=O)Cn3cnnn3)cccc2C1=O	none (no result: DENV2 CPE, FGF22 binding, Statin myotox sup, PglD inh, E-selectin induc)
Cc1noc(C)c1S(=O)(=O)Nc1ccc2c(c1)C(=O)N([C@H](C)CO)C[C@H](C)[C@H](CN(C)Cc1ccncc1)O2	none (no result: Statin myotox sup)
CN(C[C@@H]1N[C@H](CO)[C@@H]1c1ccccc1)C(=O)c1ccccc1F	none (no result: DENV2 CPE, FGF22 binding, Statin myotox sup, PglD inh, E-selectin induc)
C[C@H](CO)N1C[C@H](C)[C@@H](CN(C)Cc2ccc(C(F)(F)F)cc2)Oc2ccc(NS(C)(=O)=O)cc2C1=O	none
CCOC(=O)c1ccc(N2C(=O)C3CC=CCC3C2=O)cc1 (stereo not given)	none (no result: DENV2 CPE, FGF22 binding, XiGFP reactiv, E-selectin induc)
O=C(C[C@@H]1CC[C@H]2[C@@H](COC[C@@H](O)CN2C(=O)c2ccncc2)O1)NCc1ccc(-c2ccccc2)cc1	DENV2 CPE active (no result: FGF22 binding)
CC(Cl)c1cc(-c2ncc(C(F)(F)F)cc2Cl)no1 (stereo not given)	FGF22 binding 44 (no result: Statin myotox sup, PglD inh, E-selectin induc)
Cc1ccc(C(=O)NCC(=O)NCC(c2cccs2)N2CCOCC2)cc1C (stereo not given)	DENV2 CPE 93 (no result: E-selectin induc)
C[C@@H]1CN([C@@H](C)CO)C(=O)c2cc(NC(=O)NC3CCCCC3)ccc2O[C@@H]1CN(C)S(=O)(=O)c1ccc(Cl)cc1	E-selectin induc 27
COCC(=O)Nc1ccc2c(c1)OC[C@@H](C)N(Cc1cccc(F)c1)C[C@H](C)[C@H](OC)CN(C)C2=O	DENV2 CPE 35
CCNC(=O)c1cc2c(c(-c3cccc(-c4ccncc4)c3)n1)[C@@H](CCO)N(S(=O)(=O)CC)C2	DENV2 CPE 51 (no result: Statin myotox sup, PglD inh)
Cc1ccc(N=C2c3ccccc3C(=O)C2[N+](=O)[O-])cc1C (stereo not given)	DENV2 CPE inconclusive, FGF22 binding 43.3 (no result: Statin myotox sup, PglD inh)
C[C@H](CO)N1C[C@H](C)[C@@H](CN(C)CC2CCCCC2)OCCCC[C@H](C)Oc2ccc(NC(=O)Cc3ccccc3)cc2C1=O	none (no result: Statin myotox sup)
C[C@H](CO)N1C[C@H](C)[C@@H](CN(C)Cc2ccc(Cl)c(Cl)c2)OCCCC[C@H](C)Oc2ccc(NS(=O)(=O)c3cccs3)cc2C1=O	none (no result: Statin myotox sup)
Cc1ccc(NC(=S)N(Cc2ccc(Br)cc2)Cc2ccc(C(=O)O)cc2)cc1C	FGF22 binding 43.0 (no result: Statin myotox sup, PglD inh, E-selectin induc)
COc1ccc(CC(=O)NCCc2ccc3c(c2)OCO3)cc1OC	none (no result: E-selectin induc)
CCC#CCN(Cc1ccccc1Br)[C@H](/C=C/c1ccccc1)[C@@H](O)Cc1ccccc1	none (no result: Statin myotox sup, XiGFP reactiv, E-selectin induc)
CC1CCCC(C)N1C(=O)CSc1nnc(COc2cccc3cccnc23)o1 (stereo not given)	FGF22 binding 43 (no result: DENV2 CPE, PglD inh)
Cc1ccc(CNC(=O)C2CCCN(c3nc(C)cc(C)n3)C2)cc1 (stereo not given)	FGF22 binding 43.4 (no result: Statin myotox sup, PglD inh)
Cc1cc(NC(=S)N(Cc2ccc(Cl)cc2)Cc2ccc(C(=O)O)cc2)ccc1Cl	FGF22 binding 43.7 (no result: E-selectin induc)
